Values after ≈ are worked out from the molar mass of the structure shown.
Assays:
Epidermophyton floccosum = test: In vitro minimum inhibitory concentration (MIC) against isolates of Epidermophyton floccosum in Sabouraud's dextrose broth; format: functional
In short: (§1)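 Tube broth dilution in Sabouraud's dextrose broth, pH 6.5. Compounds were dissolved in Me₂SO and serially diluted in medium, then incubated at 30 °C. Growth control was read at 48 h for Candida albicans and C. parapsilosis, 72 h for Aspergillus fumigatus, and 7 days for Sporothrix schenckii and the dermatophytes. MIC is the lowest concentration with no macroscopic growth.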

Sporothrix schenckii = test: In vitro minimum inhibitory concentration (MIC) against isolates of Sporothrix schenck ii in Sabouraud's dextrose broth; format: functional; in short: as §1
Candida parapsilosis = test: In vitro minimum inhibitory concentration (MIC) against isolates of Candida parapsilosis in Sabouraud's dextrose broth; format: functional; conditions: Lodderomyces parapsilosis; in short: as §1
Cavia porcellus [1] = test: Compound was evaluated in vivo for the activity (% mycological cure) by topical treatment of guinea pig dermatophytosis caused by Trichophyton mentagrophytes (0.125% of compound); format: functional
In short: (§2)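 Infection model: 8–10 guinea pigs per dose level, lumbar backs shorn, 10^6 cfu T. mentagrophytes in 0.1 mL Sabouraud 2% dextrose broth applied over a 3.5 cm diameter area. Starting 48 h post-inoculation, 0.4 mL compound solution in PEG 400/ethanol 75/25 (v/v) was spread on the lesion once daily for 7 days. Read-out on day 3 after the last treatment: hair cultures checked microscopically for growth at hair roots.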

Cavia porcellus [2] = test: Compound was evaluated in vivo for the activity (% mycological cure) by oral treatment of guinea pig dermatophytosis caused by Trichophyton mentagrophytes. Dose = 150 mg/kg/day; format: functional
In short: (§3)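 Guinea pigs, 8–10 per dose, with shorn lumbar backs were inoculated over a 3.5 cm circle with 0.1 mL Sabouraud 2% dextrose broth carrying 10^6 cfu T. mentagrophytes. Compound in miglyol 812 was given as 0.5 mL by stomach tube once daily for 9 days from the inoculation day. One day after the last dose, hairs from lesions were cultured and hair-root regions examined microscopically for fungal growth.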

Microsporum canis = test: In vitro minimum inhibitory concentration (MIC) against isolates of Microsporum canis in Sabouraud's dextrose broth; format: functional; in short: as §1
Trichophyton benhamiae = test: In vitro minimum inhibitory concentration (MIC) against isolates of Trichophyton mentagrophytes in Sabouraud's dextrose broth; format: functional, Arthroderma benhamiae; in short: as §1
Cavia porcellus [3] = test: Compound was evaluated in vivo for the activity (% mycological cure) by topical treatment of guinea pig dermatophytosis caused by Trichophyton mentagrophytes (0.5% of compound); format: functional; in short: as §2
Cavia porcellus [4] = test: Compound was evaluated in vivo for the activity (% mycological cure) by oral treatment of guinea pig dermatophytosis caused by Trichophyton mentagrophytes. Dose = 5 mg/kg/day; format: functional; in short: as §3
Aspergillus fumigatus = test: In vitro minimum inhibitory concentration (MIC) against isolates of Aspergillus fumigatus in Sabouraud's dextrose broth; format: functional; in short: as §1
Candida albicans = test: In vitro minimum inhibitory concentration (MIC) against isolates of Candida albicans in Sabouraud's dextrose broth; format: functional; in short: as §1
Cavia porcellus [5] = test: Compound was evaluated in vivo for the activity (% mycological cure) by oral treatment of guinea pig dermatophytosis caused by Trichophyton mentagrophytes. Dose = 10 mg/kg/day; format: functional; in short: as §3
Cavia porcellus [6] = test: Compound was evaluated in vivo for the activity (% mycological cure) by oral treatment of guinea pig dermatophytosis caused by Trichophyton mentagrophytes. Dose = 37.5 mg/kg/day; format: functional; in short: as §3
Cavia porcellus [7] = test: Compound was evaluated in vivo for the activity (% mycological cure) by oral treatment of guinea pig dermatophytosis caused by Trichophyton mentagrophytes. Dose = 75 mg/kg/day; format: functional; in short: as §3
Cavia porcellus [8] = test: Compound was evaluated in vivo for the activity (% mycological cure) by oral treatment of guinea pig dermatophytosis caused by Trichophyton mentagrophytes. Dose =5 mg/kg/day; format: functional; in short: as §3

| SMILES | MIC (Epidermophyton floccosum) [mg/L] | MIC (Sporothrix schenckii) [mg/L] | MIC (Candida parapsilosis) [mg/L] | MIC (Microsporum canis) [mg/L] | MIC (Trichophyton benhamiae) [mg/L] | MIC (Aspergillus fumigatus) [mg/L] | MIC (Candida albicans) [mg/L] | Activity (Cavia porcellus [1]) [%] | Activity (Cavia porcellus [2]) [%] | Activity (Cavia porcellus [3]) [%] | Activity (Cavia porcellus [4]) [%] | Activity (Cavia porcellus [5]) [%] | Activity (Cavia porcellus [6]) [%] | Activity (Cavia porcellus [7]) [%] | Activity (Cavia porcellus [8]) [%] |
| --- | --- | --- | --- | --- | --- | --- | --- | --- | --- | --- | --- | --- | --- | --- | --- |
| CCCC/C=C/C#CCN(C)Cc1cccc2ccccc12 | 1.6 (≈ 5.49 µM) | > 100 | > 100 | 0.2 (≈ 0.686 µM) | 0.2 (≈ 0.686 µM) | – | – | – | – | – | – | – | – | – | – |
| CN(C/C=C/C#CC(C)(C)C)Cc1cccc2ccccc12 [TERBINAFINE] | 0.006 (≈ 0.0206 µM) | 0.4 (≈ 1.37 µM) | 0.4 (≈ 1.37 µM) | 0.006 (≈ 0.0206 µM) | 0.006 (≈ 0.0206 µM) | 0.8 (≈ 2.75 µM) | 25 (≈ 85.8 µM) | – | – | – | 98 | 100 | – | – | – |
| CN(C/C=C/c1ccccc1)Cc1cccc2ccccc12 [NAFTIFINE] | 0.2 (≈ 0.696 µM) | 1.6 (≈ 5.57 µM) | 1.6 (≈ 5.57 µM) | 0.1 (≈ 0.348 µM) | 0.05 (≈ 0.174 µM) | – | – | 35 | – | 65 | – | – | – | – | – |
| CCC(C)C#C/C=C/CN(C)Cc1cccc2ccccc12 (configuration not stated) | 0.006 (≈ 0.0206 µM) | 0.8 (≈ 2.75 µM) | 0.4 (≈ 1.37 µM) | 0.006 (≈ 0.0206 µM) | 0.01 (≈ 0.0343 µM) | 100 (≈ 343 µM) | 100 (≈ 343 µM) | – | – | – | – | 75 | – | – | 23 |
| CCCCC#CC#CCN(C)Cc1cccc2ccccc12 | 3.1 (≈ 10.7 µM) | 100 (≈ 346 µM) | 100 (≈ 346 µM) | 0.8 (≈ 2.76 µM) | 0.2 (≈ 0.691 µM) | – | – | – | – | – | – | – | – | – | – |
| CCCCC#C/C=C\CN(C)Cc1cccc2ccccc12 | 100 (≈ 343 µM) | 50 (≈ 172 µM) | 100 (≈ 343 µM) | 0.2 (≈ 0.686 µM) | 0.2 (≈ 0.686 µM) | – | – | – | – | – | – | – | – | – | – |

The remaining molecules from weak to strong by MIC (Epidermophyton floccosum), led by results:

| MIC (Epidermophyton floccosum) [mg/L] | MIC (Sporothrix schenckii) [mg/L] | MIC (Candida parapsilosis) [mg/L] | MIC (Microsporum canis) [mg/L] | MIC (Trichophyton benhamiae) [mg/L] | MIC (Aspergillus fumigatus) [mg/L] | MIC (Candida albicans) [mg/L] | SMILES | Activity (Cavia porcellus [1]) [%] | Activity (Cavia porcellus [2]) [%] | Activity (Cavia porcellus [3]) [%] | Activity (Cavia porcellus [4]) [%] | Activity (Cavia porcellus [5]) [%] | Activity (Cavia porcellus [6]) [%] | Activity (Cavia porcellus [7]) [%] | Activity (Cavia porcellus [8]) [%] |
| --- | --- | --- | --- | --- | --- | --- | --- | --- | --- | --- | --- | --- | --- | --- | --- |
| 0.2 (≈ 0.682 µM) | 3.1 (≈ 10.6 µM) | 1.6 (≈ 5.45 µM) | 0.1 (≈ 0.341 µM) | 0.05 (≈ 0.17 µM) | – | – | CCCC/C=C/C=C/CN(C)Cc1cccc2ccccc12 | 40 | 43 | 69 | – | – | – | – | – |
| 0.01 (≈ 0.0343 µM) | 1.6 (≈ 5.49 µM) | 0.4 (≈ 1.37 µM) | 0.01 (≈ 0.0343 µM) | 0.01 (≈ 0.0343 µM) | 100 (≈ 343 µM) | 100 (≈ 343 µM) | CCCCC#C/C=C/CN(C)Cc1cccc2ccccc12 | 83 | 100 | 100 | 0 | 15 | 83 | 100 | – |
